Experimental data published in ChEMBL document CHEMBL5058577, “EUbOPEN Chemogenomics Library 2 (Multiplex)” (2022).

System: HEK-293T
Experiment: Multiplex assay against HEK293T
Format: toxicity, cell-based
Details: human
Summary of the method: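 Live cells were stained at seeding with Hoechst33342, BioTracker Green Microtubule Cytoskeleton Dye, MitoTracker Red and Annexin V Alexa Fluor 680, then imaged on a CQ1 microscope at 37°C and 5% CO2 after compound addition. CellPathfinder machine-learning gating split cells into Hoechst high-intensity objects or normal cells. Normal cells were split into healthy, pyknosed or fragmented nuclei, and pyknosed cells into mitotic or apoptotic. Tubulin, mitochondrial-mass and membrane-permeability phenotypes are per cents of healthy-nucleus cells.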

[1] = 12 h, 1 µM, compound concentration 1 uM, replicate 1
[2] = 12 h, 1 µM, compound concentration 1 uM, replicate 2
[3] = 12 h, 10 µM, compound concentration 10 uM, replicate 1
[4] = 12 h, 10 µM, compound concentration 10 uM, replicate 2
[5] = 24 h, 1 µM, compound concentration 1 uM, replicate 1
[6] = 24 h, 1 µM, compound concentration 1 uM, replicate 2
[7] = 24 h, 10 µM, compound concentration 10 uM, replicate 1
[8] = 24 h, 10 µM, compound concentration 10 uM, replicate 2
[9] = 48 h, 1 µM, compound concentration 1 uM, replicate 1
[10] = 48 h, 1 µM, compound concentration 1 uM, replicate 2
[11] = 48 h, 10 µM, compound concentration 10 uM, replicate 1
[12] = 48 h, 10 µM, compound concentration 10 uM, replicate 2

## Cc1cc(NC(=O)NCCN2CCC(O)(Cc3ccccc3)CC2)c2ccccc2n1 [PALOSURAN]
[1]
  Population Apoptotic (%): 36%
  Population Fragmented Nuclei (%): 7%
  Population Healthy Nuclei (%): 77%
  Population Hoechst High Intensity Objects (%): 6%
  Population Membrane Permeable-Phenotype (%): 0%
  Population Mitochondria Different-Phenotype (%): 42%
  Population Mitotic Cells (%): 63%
  Population Normal (%): 93%
  Population Pyknosed Nuclei (%): 14%
  Population Tubulin-Different-Phenotype (%): 25%
  Total Cell Count: 373
[2]
  Population Apoptotic (%): 48%
  Population Fragmented Nuclei (%): 9%
  Population Healthy Nuclei (%): 81%
  Population Hoechst High Intensity Objects (%): 9%
  Population Mitochondria Different-Phenotype (%): 57%
  Population Mitotic Cells (%): 52%
  Population Normal (%): 90%
  Population Pyknosed Nuclei (%): 8%
  Population Tubulin-Different-Phenotype (%): 26%
  Total Cell Count: 326
[3]
  Population Apoptotic (%): 38%
  Population Fragmented Nuclei (%): 5%
  Population Healthy Nuclei (%): 81%
  Population Hoechst High Intensity Objects (%): 8%
  Population Membrane Permeable-Phenotype (%): 0%
  Population Mitochondria Different-Phenotype (%): 53%
  Population Mitotic Cells (%): 61%
  Population Normal (%): 91%
  Population Pyknosed Nuclei (%): 12%
  Population Tubulin-Different-Phenotype (%): 41%
  Total Cell Count: 461
[4]
  Population Apoptotic (%): 61%
  Population Healthy Nuclei (%): 75%
  Population Mitochondria Different-Phenotype (%): 76%
  Population Mitotic Cells (%): 38%
  Population Pyknosed Nuclei (%): 18%
  Population Tubulin-Different-Phenotype (%): 42%
  Total Cell Count: 346
[5]
  Population Apoptotic (%): 17%
  Population Fragmented Nuclei (%): 9%
  Population Healthy Nuclei (%): 78%
  Population Hoechst High Intensity Objects (%): 6%
  Population Membrane Permeable-Phenotype (%): 0%
  Population Mitochondria Different-Phenotype (%): 24%
  Population Mitotic Cells (%): 82%
  Population Normal (%): 93%
  Population Pyknosed Nuclei (%): 11%
  Population Tubulin-Different-Phenotype (%): 19%
  Total Cell Count: 511
[6]
  Population Apoptotic (%): 46%
  Population Fragmented Nuclei (%): 10%
  Population Healthy Nuclei (%): 76%
  Population Hoechst High Intensity Objects (%): 4%
  Population Mitochondria Different-Phenotype (%): 45%
  Population Mitotic Cells (%): 53%
  Population Normal (%): 95%
  Population Pyknosed Nuclei (%): 13%
  Population Tubulin-Different-Phenotype (%): 14%
  Total Cell Count: 343
[7]
  Population Apoptotic (%): 35%
  Population Fragmented Nuclei (%): 8%
  Population Healthy Nuclei (%): 79%
  Population Hoechst High Intensity Objects (%): 4%
  Population Membrane Permeable-Phenotype (%): 0%
  Population Mitochondria Different-Phenotype (%): 43%
  Population Mitotic Cells (%): 64%
  Population Normal (%): 95%
  Population Pyknosed Nuclei (%): 11%
  Population Tubulin-Different-Phenotype (%): 32%
  Total Cell Count: 598
[8]
  Population Apoptotic (%): 51%
  Population Fragmented Nuclei (%): 7%
  Population Healthy Nuclei (%): 83%
  Population Hoechst High Intensity Objects (%): 6%
  Population Mitochondria Different-Phenotype (%): 64%
  Population Mitotic Cells (%): 48%
  Population Normal (%): 93%
  Population Pyknosed Nuclei (%): 9%
  Population Tubulin-Different-Phenotype (%): 26%
  Total Cell Count: 396
[9]
  Population Apoptotic (%): 19%
  Population Fragmented Nuclei (%): 15%
  Population Healthy Nuclei (%): 79%
  Population Hoechst High Intensity Objects (%): 3%
  Population Membrane Permeable-Phenotype (%): 1%
  Population Mitochondria Different-Phenotype (%): 16%
  Population Mitotic Cells (%): 80%
  Population Normal (%): 96%
  Population Pyknosed Nuclei (%): 5%
  Population Tubulin-Different-Phenotype (%): 12%
  Total Cell Count: 938
[10]
  Population Apoptotic (%): 32%
  Population Fragmented Nuclei (%): 13%
  Population Healthy Nuclei (%): 81%
  Population Membrane Permeable-Phenotype (%): 0%
  Population Mitochondria Different-Phenotype (%): 24%
  Population Mitotic Cells (%): 67%
  Population Tubulin-Different-Phenotype (%): 15%
  Total Cell Count: 552
[11]
  Population Apoptotic (%): 29%
  Population Fragmented Nuclei (%): 15%
  Population Healthy Nuclei (%): 75%
  Population Hoechst High Intensity Objects (%): 5%
  Population Membrane Permeable-Phenotype (%): 0%
  Population Mitochondria Different-Phenotype (%): 34%
  Population Mitotic Cells (%): 70%
  Population Normal (%): 94%
  Population Pyknosed Nuclei (%): 8%
  Population Tubulin-Different-Phenotype (%): 17%
  Total Cell Count: 874
[12]
  Population Apoptotic (%): 41%
  Population Fragmented Nuclei (%): 9%
  Population Healthy Nuclei (%): 84%
  Population Hoechst High Intensity Objects (%): 4%
  Population Mitochondria Different-Phenotype (%): 42%
  Population Mitotic Cells (%): 58%
  Population Normal (%): 95%
  Population Pyknosed Nuclei (%): 6%
  Population Tubulin-Different-Phenotype (%): 19%
  Total Cell Count: 570

## CN(C)C/C=C/C(=O)Nc1ccc(C(=O)N2CCCC(Nc3ncc(Cl)c(-c4c[nH]c5ccccc45)n3)C2)cc1 (stereo unspecified)
[1]
  Population Apoptotic (%): 46%
  Population Fragmented Nuclei (%): 8%
  Population Healthy Nuclei (%): 55%
  Population Hoechst High Intensity Objects (%): 30%
  Population Membrane Permeable-Phenotype (%): 0%
  Population Mitochondria Different-Phenotype (%): 87%
  Population Mitotic Cells (%): 53%
  Population Normal (%): 69%
  Population Pyknosed Nuclei (%): 35%
  Population Tubulin-Different-Phenotype (%): 69%
  Total Cell Count: 227
[2]
  Population Apoptotic (%): 63%
  Population Fragmented Nuclei (%): 6%
  Population Healthy Nuclei (%): 64%
  Population Hoechst High Intensity Objects (%): 23%
  Population Mitochondria Different-Phenotype (%): 89%
  Population Mitotic Cells (%): 36%
  Population Normal (%): 76%
  Population Pyknosed Nuclei (%): 29%
  Population Tubulin-Different-Phenotype (%): 70%
  Total Cell Count: 231
[3]
  Population Apoptotic (%): 62%
  Population Fragmented Nuclei (%): 12%
  Population Healthy Nuclei (%): 57%
  Population Hoechst High Intensity Objects (%): 35%
  Population Membrane Permeable-Phenotype (%): 0%
  Population Mitochondria Different-Phenotype (%): 95%
  Population Mitotic Cells (%): 37%
  Population Normal (%): 64%
  Population Pyknosed Nuclei (%): 30%
  Population Tubulin-Different-Phenotype (%): 79%
  Total Cell Count: 269
[4]
  Population Apoptotic (%): 77%
  Population Fragmented Nuclei (%): 7%
  Population Healthy Nuclei (%): 64%
  Population Hoechst High Intensity Objects (%): 29%
  Population Mitotic Cells (%): 22%
  Population Normal (%): 70%
  Population Pyknosed Nuclei (%): 28%
  Population Tubulin-Different-Phenotype (%): 81%
  Total Cell Count: 181
[5]
  Population Apoptotic (%): 72%
  Population Fragmented Nuclei (%): 15%
  Population Healthy Nuclei (%): 62%
  Population Hoechst High Intensity Objects (%): 27%
  Population Membrane Permeable-Phenotype (%): 0%
  Population Mitochondria Different-Phenotype (%): 85%
  Population Mitotic Cells (%): 27%
  Population Normal (%): 72%
  Population Pyknosed Nuclei (%): 22%
  Population Tubulin-Different-Phenotype (%): 74%
  Total Cell Count: 222
[6]
  Population Apoptotic (%): 74%
  Population Fragmented Nuclei (%): 9%
  Population Healthy Nuclei (%): 67%
  Population Hoechst High Intensity Objects (%): 26%
  Population Mitochondria Different-Phenotype (%): 89%
  Population Mitotic Cells (%): 25%
  Population Normal (%): 73%
  Population Pyknosed Nuclei (%): 23%
  Population Tubulin-Different-Phenotype (%): 70%
  Total Cell Count: 207
[7]
  Population Apoptotic (%): 74%
  Population Fragmented Nuclei (%): 19%
  Population Healthy Nuclei (%): 55%
  Population Hoechst High Intensity Objects (%): 49%
  Population Membrane Permeable-Phenotype (%): 0%
  Population Mitochondria Different-Phenotype (%): 96%
  Population Mitotic Cells (%): 25%
  Population Normal (%): 50%
  Population Pyknosed Nuclei (%): 24%
  Population Tubulin-Different-Phenotype (%): 52%
  Total Cell Count: 314
[8]
  Population Apoptotic (%): 88%
  Population Fragmented Nuclei (%): 10%
  Population Healthy Nuclei (%): 68%
  Population Hoechst High Intensity Objects (%): 34%
  Population Mitochondria Different-Phenotype (%): 98%
  Population Mitotic Cells (%): 11%
  Population Normal (%): 65%
  Population Pyknosed Nuclei (%): 20%
  Population Tubulin-Different-Phenotype (%): 77%
  Total Cell Count: 197
[9]
  Population Apoptotic (%): 67%
  Population Fragmented Nuclei (%): 16%
  Population Healthy Nuclei (%): 59%
  Population Hoechst High Intensity Objects (%): 30%
  Population Membrane Permeable-Phenotype (%): 0%
  Population Mitochondria Different-Phenotype (%): 79%
  Population Mitotic Cells (%): 32%
  Population Normal (%): 69%
  Population Pyknosed Nuclei (%): 23%
  Population Tubulin-Different-Phenotype (%): 71%
  Total Cell Count: 239
[10]
  Population Apoptotic (%): 81%
  Population Fragmented Nuclei (%): 6%
  Population Healthy Nuclei (%): 65%
  Population Hoechst High Intensity Objects (%): 26%
  Population Mitochondria Different-Phenotype (%): 95%
  Population Mitotic Cells (%): 18%
  Population Normal (%): 73%
  Population Pyknosed Nuclei (%): 27%
  Population Tubulin-Different-Phenotype (%): 74%
  Total Cell Count: 184
[11]
  Population Apoptotic (%): 55%
  Population Fragmented Nuclei (%): 62%
  Population Healthy Nuclei (%): 14%
  Population Hoechst High Intensity Objects (%): 67%
  Population Membrane Permeable-Phenotype (%): 0%
  Population Mitochondria Different-Phenotype (%): 100%
  Population Mitotic Cells (%): 44%
  Population Normal (%): 32%
  Population Pyknosed Nuclei (%): 23%
  Population Tubulin-Different-Phenotype (%): 23%
  Total Cell Count: 361
[12]
  Population Apoptotic (%): 80%
  Population Fragmented Nuclei (%): 47%
  Population Healthy Nuclei (%): 30%
  Population Hoechst High Intensity Objects (%): 58%
  Population Mitochondria Different-Phenotype (%): 94%
  Population Mitotic Cells (%): 20%
  Population Normal (%): 41%
  Population Pyknosed Nuclei (%): 21%
  Population Tubulin-Different-Phenotype (%): 57%
  Total Cell Count: 277
